ADAM17 inh = inhibits human ADAM17; P78536; recombinant ADAM17, EDANS/DABCYL FRET peptide cleavage; inhibition, % at 6.95 µM; actives 0.83% (n = 370,000); AID 720648;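 active means inhibition above the mean of compounds lying between control limits plus 3 SD, set per campaign, cut at about 8.5% in these data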
MT1-MMP act inh = blocks activation of human MT1-MMP; actives 0.061% (n = 360,000); AID 651647; P50281; GFP/RFP ratio change, % at 20 µM; HT1080 RFP-PRO-GFP cells, GFP/RFP ratio fluorescence, overnight; percent of plate control window, DMSO zero;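 active means GFP/RFP ratio change of at least 30% with cell ATP level not reduced by more than half and red fluorescence within 50% of control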
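Test system: HT1080 cells expressing an RFP-PRO-GFP fluorescent reporter construct / Compound dosing: single-point 20 µM compound, 1% DMSO / Schedule: cells overnight before dosing, compound overnight, 37 °C, 5% CO2 / Evaluation: GFP/RFP fluorescence ratio / Control set: DMSO and RFP-L50D-GFP cell wells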
ADAM10 inh = inhibitors of human ADAM10; O14672; recombinant ADAM10, EDANS/DABCYL FRET peptide cleavage, 3 h; inhibition, % at 7 µM; actives 0.62% (n = 370,000); AID 720582;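 active means inhibition above a per-campaign cutoff equal to the mean of compounds falling between control-based bounds plus 3 SD, cut at about 20% in these data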
DDE Tn7 FP inh = DD(E)-Tn7 binding inhibition, primary FP screen | P02675 | FP displacement of FITC-Tn7 peptide from fibrin DD(E); 0% = median of compound wells per plate | inhibition, % at 8.3 µM | actives 0.13% (n = 370,000) | AID 720508;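 active means inhibition above the mean of compounds falling within the control limits plus 3 SD of them, cut at about 14% in these data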
Target sequence (P02675 whole entry, looked up): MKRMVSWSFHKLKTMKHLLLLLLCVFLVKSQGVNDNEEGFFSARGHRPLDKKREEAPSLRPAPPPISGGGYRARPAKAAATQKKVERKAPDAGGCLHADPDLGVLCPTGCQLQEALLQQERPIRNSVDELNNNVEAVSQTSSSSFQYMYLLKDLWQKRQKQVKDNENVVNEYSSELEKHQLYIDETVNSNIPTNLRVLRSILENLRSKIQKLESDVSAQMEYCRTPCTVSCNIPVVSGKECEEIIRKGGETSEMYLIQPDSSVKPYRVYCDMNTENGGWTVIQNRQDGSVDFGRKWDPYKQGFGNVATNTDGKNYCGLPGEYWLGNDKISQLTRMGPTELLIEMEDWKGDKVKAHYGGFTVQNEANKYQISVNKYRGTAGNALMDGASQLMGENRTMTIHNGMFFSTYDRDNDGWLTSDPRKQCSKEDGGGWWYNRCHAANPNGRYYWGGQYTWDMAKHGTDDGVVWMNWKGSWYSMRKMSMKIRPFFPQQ
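Assay system: Human clot-derived fibrin DD(E) complex | Buffer or medium: Tris/NaCl/CaCl2 buffer, pH 7.8 | Repeats: One replicate per compound | Benchmarks: Aha-Tn7 high control | Measure: % inhibition scaled between sample-field median and high-control FP | Schedule: 10 min plus 3 h, room temperature | Signal: Fluorescence polarization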
DDE Tn6 FP inh = disrupts Tn6 cyclic peptide binding to fibrin D-Dimer-E complex; Fibrin DD(E) TRITC-Tn6 fluorescence polarization displacement; actives 0.21% (n = 370,000); inhibition, % at 8.3 µM; AID 720509;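 active means inhibition above a per-campaign cutoff: mean of compounds within control limits plus 3 SD, cut at about 15% in these data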
ADAM10 confirm = human ADAM10 inhibition, confirmation; shares compounds with ADAM10 inh; ADAM10 QFRET peptide cleavage, EDANS fluorescence; inhibition, % at 6.95 µM; actives 1% (n = 2,100); AID 743208;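 active means inhibition above about 20% chosen separately for each screening run, limit read from the data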
ADAM17 counter = inhibits human ADAM17 in ADAM10 exosite counter-screen; AID 743214; actives 0.5% (n = 2,100); inhibition, % at 6.95 µM; shares compounds with ADAM10 inh; ADAM17 QFRET peptide cleavage, EDANS fluorescence;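 active means mean triplicate inhibition above the solvent-only control wells' mean plus 3 SD, cut at about 12% in these data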
ADAM10 counter = inhibits human ADAM10 in ADAM17 exosite counter-screen. shares compounds with ADAM17 inh. recombinant ADAM10, EDANS/DABCYL FRET peptide cleavage, 3 h. inhibition, % at 6.95 µM. actives 47% (n = 2,900);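 active means mean inhibition over the triplicate runs exceeds the activity threshold set in the earlier primary screen, cut at about 20% in these data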
ADAM17 confirm = confirmation of inhibitors of human ADAM17; shares compounds with ADAM17 inh; recombinant ADAM17, EDANS/DABCYL QFRET peptide cleavage; inhibition, % at 6.95 µM; actives 65% (n = 2,900);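 active means mean inhibition across replicates above the hit cutoff set in the primary screen, cut at about 8.5% in these data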
A number is an active result; – = inactive; · = no result given; ! = not active in a repeat. Hits are enriched below; roughly 1.6% of the tested compounds scored in any of these assays.

SMILES	ADAM17 inh	MT1-MMP act inh	ADAM10 inh	DDE Tn7 FP inh	DDE Tn6 FP inh	ADAM10 confirm	ADAM17 counter	ADAM10 counter	ADAM17 confirm
Cc1cc(F)ccc1C(O)c1ncc(-c2cccc(OCc3ccccc3)c2)[nH]1 (configuration not stated)	9.7	–	29.4	–	–	–	–	38.7	20.2
O=C1OCCN1C(=O)[C@H]1[C@H](c2ccccc2)C(c2cccc(Cl)c2)=NN1c1ccccc1	·	–	·	·	·	·	·	·	·
OC(COCC(F)(F)C(F)(F)C(F)(F)C(F)F)Cn1c2ccccc2c2ccccc21 (configuration not stated)	14.7	–	34.0	–	–	–	–	29.2	19.1
O=C(NCc1ccncc1)c1cccc(S(=O)(=O)NCc2ccccc2)c1	–	–	–	–	–	·	·	·	·
O=[N+]([O-])c1ccccc1N=Nc1ccc(O)cc1O	–	–	–	–	–	·	·	·	·
Cn1nc(C(C)(C)C)cc1C(=O)N1CCCCC1c1cc(C(=O)Nc2cccc3c2CCCC3)no1 (configuration not stated)	12.2	–	21.4	–	–	–	–	–	9.2
O=C1CC(=C(c2ccccc2)c2ccccc2)C(=O)N1CCCCN1CCN(c2cccc(Cl)c2)CC1	12	–	32	–	–	–	–	–	–
COc1ccc(-c2csc3ncnc(Oc4cccc5ccc(C)nc45)c23)cc1	8.9	–	20.5	–	–	–	–	–	–
Cc1ccc(C)c(OCC(=O)NCC2COc3ccccc3O2)c1 (configuration not stated)	–	–	–	–	–	·	·	·	·
COc1ccc(-c2ccc(CN3C(C(C)C)C(=O)N(Cc4cn(Cc5ccco5)nn4)CCS3(=O)=O)cc2)cc1 (configuration not stated)	–	–	–	–	–	·	·	·	·
Nc1cccc(Nc2nc(OC(C(F)(F)F)C(F)(F)F)nc(OC(C(F)(F)F)C(F)(F)F)n2)c1	26.6	–	57.8	–	–	–	–	60.1	29.8
S=c1[nH]nc(-c2cc(-c3ccccc3)n[nH]2)n1N=Cc1cccc(Oc2ccccc2)c1	–	·	–	–	–	·	·	·	·
CCN(CC)S(=O)(=O)c1cccc(NC(=O)Nc2cccc(C(F)(F)F)c2)c1	11.1	–	30.2	–	–	–	–	55.3	29.1
Clc1cccc(NCc2nnc(SCc3ccc(Cl)cc3Cl)o2)c1	9.3	–	31	–	–	–	–	–	14
CCOc1ccc(-c2cc(C(=O)NCc3ccc(C(F)(F)F)cc3)[nH]n2)c(C)c1	–	–	–	–	–	·	·	·	·
COc1cc(CCN(C(C)=O)C2C(=O)Nc3ccccc3N=C2c2ccc3c(c2)OCO3)cc(OC)c1 (configuration not stated)	–	–	–	–	–	·	·	·	·
CC(=O)c1cccc(NC(=O)C(OC(=O)c2ccccc2NS(=O)(=O)c2cccs2)c2ccccc2)c1 (configuration not stated)	10	–	21	–	–	–	–	–	18
COc1ccc(NC(=S)NCc2ccc3c(c2)cc(C)n3C)cc1	–	–	–	–	–	·	·	·	·
O=C(NCCc1c[nH]c2ccccc12)c1ccc(Sc2ccccc2Cl)c([N+](=O)[O-])c1	9.1	·	23	–	–	–	–	27	19
COc1cc2c(cc1OC)C(=O)N1[C@H]3c4cc(Cl)ccc4OC[C@@H]3[C@H](c3ccccc3)[C@]1(C)C(=O)N2	11.7	–	28.9	–	–	–	–	34.4	19.2
C[C@@H]1CNCCN1c1ccc(N2CCN(Cc3ccccc3)[C@@H](C)C2)c(C#N)c1	–	·	–	–	–	·	·	·	·
CC(C)(C)NC(=O)CSc1nc2ccc(NC(=O)CSc3nnnn3Cc3ccccc3)cc2s1	9.8	–	24.6	–	–	–	–	22.3	14.1
CCOc1ccccc1NC1=CC(=O)CC(c2ccccc2)C1 (configuration not stated)	10.2	–	21.7	–	–	–	–	–	–
CC(C)(C)S(=O)N1Cc2cc(C(=O)NCc3ccc4c(c3)OCO4)nc(-c3cccc(-c4ccccc4)c3)c2[C@@H]1CCO (some centres not stated)	9.2	–	26.0	–	–	–	–	–	9.3
COc1ccc(C(C)(C)C)cc1N1C(=O)[C@@H]2CSCCS(=O)(=O)N2C1=O	–	·	–	–	–	·	·	·	·
SMILES	ADAM17 inh	MT1-MMP act inh	ADAM10 inh	DDE Tn7 FP inh	DDE Tn6 FP inh	ADAM10 confirm	ADAM17 counter	ADAM10 counter	ADAM17 confirm
COc1ccc(C(=O)OCC(=O)Nc2ccc(Cl)c(C(F)(F)F)c2)c(OC)c1OC	8.7	–	20	–	–	–	–	23	13
CN(c1ccc(OCC(=O)OCC(=O)Nc2ccc(Br)cc2)cc1)S(=O)(=O)c1cccs1	12	–	20	–	–	–	–	31	16
C=CCC[C@@H](Cc1ccc(F)cc1)C(=O)OC[C@@H]1CCCN1C(=O)[C@H](CC=C)CC(=O)N[C@H](CO)Cc1ccccc1	9.4	–	27	–	–	–	–	28	12
Cc1cccc(C)c1OCC(O)Cn1c2ccccc2c2ccccc21 (configuration not stated)	12.2	–	20.4	–	–	–	–	20.6	12.7
Cc1cccc2c1NC(=O)/C2=C\C(=O)c1cccs1	–	–	–	–	–	·	·	·	·
COC(=O)[C@]12C[C@H](CC(=O)N3CCN(C(=O)C4CC4)CC3)C(=O)N(Cc3ccc(Cl)cc3Cl)C1=C[C@H](C(C)(C)C)O[C@@H]2C	–	·	–	–	–	·	·	·	·
N/C(=N\OC(=O)c1ccc2c(c1)OCO2)c1ccc(Cl)cc1	–	–	–	–	–	·	·	·	·
CC(C)C[C@H]1COc2cccc(N3CCCCC3)c2S(=O)(=O)N1	–	·	–	–	–	·	·	·	·
CC(=O)Nc1ccc(C(=O)N2CCCCC2c2cc(C(=O)Nc3cccc4c3CCCC4)no2)cc1 (configuration not stated)	–	–	–	–	–	·	·	·	·
Cc1cccc(N2C(=O)CN(Cc3sccc3C)C2=S)c1	–	–	–	–	–	·	·	·	·

High-throughput results as filed in PubChem.
